From ChEMBL document CHEMBL1955837 (J Med Chem, 2012)
Activity calls are given as the source filed them. The calls are words filed in the database; no cut-off is given here.

How the values were obtained:
[1] = organism: Homo sapiens; test: Selectivity ratio of IC50 for human recombinant eNOS to IC50 for human recombinant nNOS
[2] = molecular target: Nitric oxide synthase 1 (Homo sapiens, UniProt P29475); test: Inhibition of human recombinant nNOS expressed in baculovirus infected insect Sf9 cells assessed as conversion of [3H]L-arginine to [3H]L-citrulline incubated for 15 mins prior to substrate addition measured after 45 mins by liquid scintillation counting
[3] = molecular target: T1, Nitric oxide synthase 3 (Homo sapiens, UniProt P29474); test: Inhibition of human recombinant eNOS expressed in baculovirus infected insect Sf9 cells assessed as conversion of [3H]L-arginine to [3H]L-citrulline incubated for 15 mins prior to substrate addition measured after 45 mins by liquid scintillation counting
T1 sequence (P29474 whole entry): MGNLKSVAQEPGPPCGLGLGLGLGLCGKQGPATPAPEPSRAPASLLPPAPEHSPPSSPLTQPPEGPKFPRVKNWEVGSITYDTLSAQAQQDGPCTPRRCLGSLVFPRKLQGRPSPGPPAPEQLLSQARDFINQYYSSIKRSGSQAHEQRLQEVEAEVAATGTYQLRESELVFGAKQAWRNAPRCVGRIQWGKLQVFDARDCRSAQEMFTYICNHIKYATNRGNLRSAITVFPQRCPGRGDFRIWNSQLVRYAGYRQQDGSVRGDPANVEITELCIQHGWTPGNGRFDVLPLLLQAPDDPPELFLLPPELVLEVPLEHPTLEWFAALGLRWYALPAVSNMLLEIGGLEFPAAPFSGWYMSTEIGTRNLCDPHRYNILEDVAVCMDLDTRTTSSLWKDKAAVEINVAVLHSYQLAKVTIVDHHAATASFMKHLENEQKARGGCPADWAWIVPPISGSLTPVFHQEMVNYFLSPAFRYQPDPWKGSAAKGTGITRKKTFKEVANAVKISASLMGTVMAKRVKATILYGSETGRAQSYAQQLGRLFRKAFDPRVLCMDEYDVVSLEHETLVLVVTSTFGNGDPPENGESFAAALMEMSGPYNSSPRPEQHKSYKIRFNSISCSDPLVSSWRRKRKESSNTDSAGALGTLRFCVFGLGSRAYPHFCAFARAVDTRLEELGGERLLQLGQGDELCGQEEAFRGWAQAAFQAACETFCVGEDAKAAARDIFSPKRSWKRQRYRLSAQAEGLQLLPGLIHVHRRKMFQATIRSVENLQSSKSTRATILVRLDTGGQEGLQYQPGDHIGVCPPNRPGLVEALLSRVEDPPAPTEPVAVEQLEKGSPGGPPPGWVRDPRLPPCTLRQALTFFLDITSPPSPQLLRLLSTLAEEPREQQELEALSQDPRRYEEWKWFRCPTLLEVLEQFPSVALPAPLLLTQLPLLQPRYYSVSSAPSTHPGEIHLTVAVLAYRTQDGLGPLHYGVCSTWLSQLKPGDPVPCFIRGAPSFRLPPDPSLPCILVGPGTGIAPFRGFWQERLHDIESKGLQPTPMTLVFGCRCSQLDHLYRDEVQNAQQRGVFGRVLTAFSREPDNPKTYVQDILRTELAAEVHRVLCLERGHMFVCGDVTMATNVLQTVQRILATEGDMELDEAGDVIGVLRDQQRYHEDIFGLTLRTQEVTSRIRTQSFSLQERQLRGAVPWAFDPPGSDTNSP

[4] = molecular target: Nitric oxide synthase, inducible (Homo sapiens, UniProt P35228); test: Inhibition of human recombinant iNOS expressed in baculovirus infected insect Sf9 cells assessed as conversion of [3H]L-arginine to [3H]L-citrulline incubated for 15 mins prior to substrate addition measured after 45 mins by liquid scintillation counting
[5] = molecular target: Nitric oxide sythases; iNOS & nNOS (Homo sapiens) (UniProt P29475+P35228); test: Selectivity ratio of IC50 for human recombinant iNOS to IC50 for human recombinant nNOS
[6] = molecular target: Nitric oxide synthase 1 (Rattus norvegicus, UniProt P29476); test: Inhibition of rat recombinant nNOS expressed in baculovirus infected insect Sf9 cells assessed as conversion of [3H]L-arginine to [3H]L-citrulline incubated for 15 mins prior to substrate addition measured after 45 mins by liquid scintillation counting
[7] = molecular target: Nitric oxide synthase 3 (Rattus norvegicus, UniProt Q62600); test: Inhibition of rat recombinant eNOS expressed in baculovirus infected insect Sf9 cells assessed as conversion of [3H]L-arginine to [3H]L-citrulline incubated for 15 mins prior to substrate addition measured after 45 mins by liquid scintillation counting
[8] = molecular target: Nitric oxide synthase, inducible (Rattus norvegicus, UniProt Q06518); test: Inhibition of rat recombinant iNOS expressed in baculovirus infected insect Sf9 cells assessed as conversion of [3H]L-arginine to [3H]L-citrulline incubated for 15 mins prior to substrate addition measured after 45 mins by liquid scintillation counting
[9] = system: Rattus norvegicus; test: Analgesic activity in rat Chung model of neuropathic pain assessed as partial reversal of thermal hyperalgesia at 30 mg/kg, ip; assay type: functional, organism-based; parameters: dose 30 mg/kg
Summary of the method: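 Rats anesthetized with halothane; L5 and L6 spinal nerves exposed, isolated and tightly ligated with 4-0 silk suture distal to the DRG. After surgical recovery, hyperalgesia was read as paw withdrawal latency to radiant heat applied to the paw after intraperitoneal dosing.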

[10] = Cardiotoxicity in human arteries assessed as inhibition of acetylcholine-mediated vasorelaxation at 100 uM pretreated with U46619 prior to Ach challenge measured after 50 mins; assay type: toxicity, tissue-based, Artery
Summary of the method: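 Human resistance artery rings (~2 mm) were wire-mounted in a myograph in Krebs-bicarbonate PSS gassed with 95% O2/5% CO2 at 37 °C, and isometric tension was recorded. After ≥30 min equilibration, rings received three KPSS (62.5 mM) challenges. Endothelial integrity was checked with U46619 (1 × 10⁻⁷ M) then ACh. Compound was added for 50 min without L-arginine, then rings were submaximally precontracted with U46619 before cumulative ACh (1 × 10⁻¹⁰ to 1 × 10⁻⁵ M).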

[11] = Cardiotoxicity in human arteries assessed as inhibition of acetylcholine-mediated vasorelaxation at 100 uM pretreated with U46619 prior to Ach challenge measured after 50 mins in presence of L-arginine; assay type: toxicity, tissue-based, Artery
[12] = molecular target: Mu-type opioid receptor (Homo sapiens) (UniProt P35372); test: Displacement of [3H]DAMGO from human recombinant mu opioid receptor expressed in HEK 293 cells at 10 uM after 120 mins; assay type: cell-based; conditions: HEK293
Summary of the method: (§1)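 Single-concentration (10 μM) radioligand binding screen. Specific binding = total minus nonspecific binding, with nonspecific binding taken in excess unlabeled ligand. Results were given as percent inhibition of control specific binding.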

[13] = molecular target: Kappa-type opioid receptor (Rattus norvegicus) (UniProt P34975); test: Displacement of [3H]U 69593 from rat recombinant kappa opioid receptor expressed in CHO cells at 10 uM after 60 mins; assay type: cell-based; summary of the method: as §1
[14] = organism: Rattus norvegicus; test: Displacement of [3H]DTG from rat cerebral cortex sigma receptor at 10 uM after 120 mins; assay type: tissue-based; summary of the method: as §1
[15] = molecular target: Adrenergic receptor alpha-2 (Rattus norvegicus) (UniProt P22086+P19328+P22909); test: Displacement of [3H]RX 821002 from rat cerebral cortex alpha2 adrenergic receptor at 10 uM after 60 mins; assay type: tissue-based; summary of the method: as §1
[16] = molecular target: 5-hydroxytryptamine receptor 1B (Rattus norvegicus) (UniProt P28564); test: Displacement of [125I]CYP from rat cerebral cortex 5HT1B receptor at 10 uM after 120 mins in the presence of (-)propranolol; assay type: tissue-based; summary of the method: as §1
[17] = molecular target: 5-hydroxytryptamine receptor 5A (Homo sapiens) (UniProt P47898); test: Displacement of [3H]LSD from human recombinant 5-HT5a receptor expressed in HEK293 cells at 10 uM after 120 mins; assay type: cell-based; summary of the method: as §1
[18] = molecular target: Muscarinic acetylcholine receptor M1 (Homo sapiens) (UniProt P11229); test: Displacement of [3H]pirenzepine from human recombinant muscarinic M1 receptor expressed in CHO cells at 10 uM after 60 mins; assay type: cell-based; summary of the method: as §1
[19] = molecular target: Muscarinic acetylcholine receptor M2 (Homo sapiens) (UniProt P08172); test: Displacement of [3H]AF-DX 384 from human recombinant muscarinic M2 receptor expressed in CHO cells at 10 uM after 60 mins; assay type: cell-based; summary of the method: as §1
[20] = molecular target: Muscarinic acetylcholine receptor M3 (Homo sapiens) (UniProt P20309); test: Displacement of [3H]4-DAMP from human recombinant muscarinic M3 receptor expressed in CHO cells at 10 uM after 60 mins; assay type: cell-based; summary of the method: as §1
[21] = molecular target: Muscarinic acetylcholine receptor M4 (Homo sapiens) (UniProt P08173); test: Displacement of [3H]4-DAMP from human recombinant muscarinic M4 receptor expressed in CHO cells at 10 uM after 60 mins; assay type: cell-based; summary of the method: as §1
[22] = molecular target: Muscarinic acetylcholine receptor M5 (Homo sapiens) (UniProt P08912); test: Displacement of [3H]4-DAMP from human recombinant muscarinic M5 receptor expressed in CHO cells at 10 uM after 60 mins; assay type: cell-based; summary of the method: as §1
[23] = molecular target: T2, Sodium-dependent noradrenaline transporter (Homo sapiens, UniProt P23975); test: Displacement of [3H]nisoxetine from human recombinant norepinephrine transporter expressed in CHO cells at 10 uM after 120 mins; assay type: cell-based; summary of the method: as §1
[24] = molecular target: T2, Sodium-dependent noradrenaline transporter; test: Displacement of [3H]nisoxetine from human recombinant norepinephrine transporter expressed in CHO cells after 120 mins; assay type: cell-based
[25] = system: Rattus norvegicus; test: Analgesic activity in rat Chung model of neuropathic pain assessed as partial reversal of thermal hyperalgesia at 30 mg/kg, ip measured after 30 mins; conditions: route intraperitoneal
[26] = molecular target: Voltage-gated inwardly rectifying potassium channel KCNH2 (Homo sapiens, UniProt Q12809); test: Inhibition of human Erg expressed in HEK293 cells by patch clamp assay

Chain of Nitric oxide synthase, inducible (Homo sapiens, UniProt P35228) (P35228 whole entry): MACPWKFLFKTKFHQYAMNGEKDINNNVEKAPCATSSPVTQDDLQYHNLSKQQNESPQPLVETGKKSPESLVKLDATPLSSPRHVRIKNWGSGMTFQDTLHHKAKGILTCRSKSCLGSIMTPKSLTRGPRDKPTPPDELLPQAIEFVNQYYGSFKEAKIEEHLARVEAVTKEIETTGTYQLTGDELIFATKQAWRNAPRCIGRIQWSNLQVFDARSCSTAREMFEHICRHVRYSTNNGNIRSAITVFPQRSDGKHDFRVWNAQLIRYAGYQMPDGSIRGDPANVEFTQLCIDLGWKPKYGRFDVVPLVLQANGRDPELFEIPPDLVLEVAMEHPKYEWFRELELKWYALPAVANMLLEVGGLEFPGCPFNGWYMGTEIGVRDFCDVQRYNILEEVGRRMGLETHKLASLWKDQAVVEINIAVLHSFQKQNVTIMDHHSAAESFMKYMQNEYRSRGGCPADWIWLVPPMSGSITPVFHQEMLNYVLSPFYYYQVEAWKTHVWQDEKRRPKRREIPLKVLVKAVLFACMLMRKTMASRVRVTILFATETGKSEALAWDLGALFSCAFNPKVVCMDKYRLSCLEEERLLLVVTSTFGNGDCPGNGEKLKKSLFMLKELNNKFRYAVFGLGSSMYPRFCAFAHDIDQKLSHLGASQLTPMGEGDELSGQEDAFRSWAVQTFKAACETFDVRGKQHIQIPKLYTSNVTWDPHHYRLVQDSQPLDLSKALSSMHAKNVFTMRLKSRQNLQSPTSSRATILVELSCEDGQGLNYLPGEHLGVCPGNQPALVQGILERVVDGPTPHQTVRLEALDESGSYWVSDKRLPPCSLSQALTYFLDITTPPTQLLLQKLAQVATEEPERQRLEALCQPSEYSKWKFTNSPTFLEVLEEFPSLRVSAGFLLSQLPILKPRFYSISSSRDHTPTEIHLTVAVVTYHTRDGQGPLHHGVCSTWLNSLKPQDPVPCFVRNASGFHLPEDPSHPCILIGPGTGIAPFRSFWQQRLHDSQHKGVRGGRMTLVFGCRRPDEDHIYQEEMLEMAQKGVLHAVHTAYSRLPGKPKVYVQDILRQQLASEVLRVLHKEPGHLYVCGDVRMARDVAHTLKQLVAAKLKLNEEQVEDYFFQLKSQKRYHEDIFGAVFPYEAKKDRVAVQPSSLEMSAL
Chain of Nitric oxide sythases; iNOS & nNOS (Homo sapiens) (P29475 whole entry, looked up): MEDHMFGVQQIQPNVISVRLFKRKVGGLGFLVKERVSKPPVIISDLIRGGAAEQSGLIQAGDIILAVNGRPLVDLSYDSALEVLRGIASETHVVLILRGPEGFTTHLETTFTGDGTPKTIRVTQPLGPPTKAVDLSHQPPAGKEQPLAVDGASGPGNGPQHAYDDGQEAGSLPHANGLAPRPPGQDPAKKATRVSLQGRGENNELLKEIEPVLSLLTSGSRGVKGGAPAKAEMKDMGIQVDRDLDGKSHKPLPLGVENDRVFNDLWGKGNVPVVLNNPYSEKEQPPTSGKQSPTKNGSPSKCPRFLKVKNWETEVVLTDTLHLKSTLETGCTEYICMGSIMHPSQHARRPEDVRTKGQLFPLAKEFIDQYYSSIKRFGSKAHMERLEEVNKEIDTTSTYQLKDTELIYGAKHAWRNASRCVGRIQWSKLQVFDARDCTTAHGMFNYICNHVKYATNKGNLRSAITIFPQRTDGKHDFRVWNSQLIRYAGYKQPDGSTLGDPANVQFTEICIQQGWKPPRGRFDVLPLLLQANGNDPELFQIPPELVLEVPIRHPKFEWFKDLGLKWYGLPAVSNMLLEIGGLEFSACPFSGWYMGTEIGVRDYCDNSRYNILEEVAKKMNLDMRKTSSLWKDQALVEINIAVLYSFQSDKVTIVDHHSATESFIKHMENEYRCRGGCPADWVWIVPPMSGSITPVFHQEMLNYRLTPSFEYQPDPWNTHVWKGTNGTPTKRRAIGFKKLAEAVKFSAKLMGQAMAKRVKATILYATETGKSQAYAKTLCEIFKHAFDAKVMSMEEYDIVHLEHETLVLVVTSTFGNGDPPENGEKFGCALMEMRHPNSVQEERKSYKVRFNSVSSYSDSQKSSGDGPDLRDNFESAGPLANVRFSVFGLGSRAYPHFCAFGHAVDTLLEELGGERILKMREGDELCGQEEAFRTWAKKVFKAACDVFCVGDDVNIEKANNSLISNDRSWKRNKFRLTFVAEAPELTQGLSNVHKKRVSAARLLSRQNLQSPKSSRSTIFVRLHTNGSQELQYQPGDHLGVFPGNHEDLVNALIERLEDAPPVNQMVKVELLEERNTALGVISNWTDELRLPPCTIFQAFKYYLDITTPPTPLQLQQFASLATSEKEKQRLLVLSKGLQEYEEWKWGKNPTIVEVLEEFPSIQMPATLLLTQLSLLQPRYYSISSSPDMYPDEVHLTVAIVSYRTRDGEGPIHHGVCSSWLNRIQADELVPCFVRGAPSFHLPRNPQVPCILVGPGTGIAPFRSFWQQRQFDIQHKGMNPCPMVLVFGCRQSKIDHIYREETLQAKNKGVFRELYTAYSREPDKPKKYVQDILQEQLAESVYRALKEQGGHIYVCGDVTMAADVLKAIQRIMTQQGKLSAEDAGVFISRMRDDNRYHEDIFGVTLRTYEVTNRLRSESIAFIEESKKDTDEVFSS
Chain of Nitric oxide sythases; iNOS & nNOS (Homo sapiens) (P35228 whole entry, looked up): as the sequence (P35228 whole entry) above
Chain of Nitric oxide synthase 1 (Homo sapiens, UniProt P29475) (P29475 whole entry): as the sequence (P29475 whole entry, looked up) above
T2 sequence (P23975 whole entry): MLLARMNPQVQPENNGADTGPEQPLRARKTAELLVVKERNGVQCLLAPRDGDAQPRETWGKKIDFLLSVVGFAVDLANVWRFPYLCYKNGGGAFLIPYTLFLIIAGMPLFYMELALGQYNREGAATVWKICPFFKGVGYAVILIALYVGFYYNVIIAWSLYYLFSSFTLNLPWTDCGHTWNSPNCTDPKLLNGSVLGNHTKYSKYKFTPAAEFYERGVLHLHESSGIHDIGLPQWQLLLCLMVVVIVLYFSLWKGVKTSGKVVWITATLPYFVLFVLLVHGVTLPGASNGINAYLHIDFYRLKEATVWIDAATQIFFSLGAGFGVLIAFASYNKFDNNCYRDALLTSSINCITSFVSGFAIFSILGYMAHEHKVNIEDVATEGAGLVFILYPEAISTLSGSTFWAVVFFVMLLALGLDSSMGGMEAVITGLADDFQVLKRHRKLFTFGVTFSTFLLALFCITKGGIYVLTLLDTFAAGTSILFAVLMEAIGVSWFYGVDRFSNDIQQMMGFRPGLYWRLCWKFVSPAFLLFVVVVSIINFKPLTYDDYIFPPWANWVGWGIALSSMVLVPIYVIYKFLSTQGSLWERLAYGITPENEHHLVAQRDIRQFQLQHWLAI
Chain of 5-hydroxytryptamine receptor 1B (Rattus norvegicus) (P28564 whole entry): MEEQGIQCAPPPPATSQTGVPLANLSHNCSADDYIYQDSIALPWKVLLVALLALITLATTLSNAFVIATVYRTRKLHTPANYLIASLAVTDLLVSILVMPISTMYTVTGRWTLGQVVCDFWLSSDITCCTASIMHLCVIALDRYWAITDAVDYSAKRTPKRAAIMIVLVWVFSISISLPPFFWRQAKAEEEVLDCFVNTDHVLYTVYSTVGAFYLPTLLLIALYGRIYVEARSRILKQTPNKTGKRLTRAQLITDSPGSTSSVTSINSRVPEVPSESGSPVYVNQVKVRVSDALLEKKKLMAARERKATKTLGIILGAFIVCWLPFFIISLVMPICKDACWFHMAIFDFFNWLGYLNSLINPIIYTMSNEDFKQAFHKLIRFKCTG
Chain of Nitric oxide synthase 3 (Rattus norvegicus, UniProt Q62600) (Q62600 whole entry): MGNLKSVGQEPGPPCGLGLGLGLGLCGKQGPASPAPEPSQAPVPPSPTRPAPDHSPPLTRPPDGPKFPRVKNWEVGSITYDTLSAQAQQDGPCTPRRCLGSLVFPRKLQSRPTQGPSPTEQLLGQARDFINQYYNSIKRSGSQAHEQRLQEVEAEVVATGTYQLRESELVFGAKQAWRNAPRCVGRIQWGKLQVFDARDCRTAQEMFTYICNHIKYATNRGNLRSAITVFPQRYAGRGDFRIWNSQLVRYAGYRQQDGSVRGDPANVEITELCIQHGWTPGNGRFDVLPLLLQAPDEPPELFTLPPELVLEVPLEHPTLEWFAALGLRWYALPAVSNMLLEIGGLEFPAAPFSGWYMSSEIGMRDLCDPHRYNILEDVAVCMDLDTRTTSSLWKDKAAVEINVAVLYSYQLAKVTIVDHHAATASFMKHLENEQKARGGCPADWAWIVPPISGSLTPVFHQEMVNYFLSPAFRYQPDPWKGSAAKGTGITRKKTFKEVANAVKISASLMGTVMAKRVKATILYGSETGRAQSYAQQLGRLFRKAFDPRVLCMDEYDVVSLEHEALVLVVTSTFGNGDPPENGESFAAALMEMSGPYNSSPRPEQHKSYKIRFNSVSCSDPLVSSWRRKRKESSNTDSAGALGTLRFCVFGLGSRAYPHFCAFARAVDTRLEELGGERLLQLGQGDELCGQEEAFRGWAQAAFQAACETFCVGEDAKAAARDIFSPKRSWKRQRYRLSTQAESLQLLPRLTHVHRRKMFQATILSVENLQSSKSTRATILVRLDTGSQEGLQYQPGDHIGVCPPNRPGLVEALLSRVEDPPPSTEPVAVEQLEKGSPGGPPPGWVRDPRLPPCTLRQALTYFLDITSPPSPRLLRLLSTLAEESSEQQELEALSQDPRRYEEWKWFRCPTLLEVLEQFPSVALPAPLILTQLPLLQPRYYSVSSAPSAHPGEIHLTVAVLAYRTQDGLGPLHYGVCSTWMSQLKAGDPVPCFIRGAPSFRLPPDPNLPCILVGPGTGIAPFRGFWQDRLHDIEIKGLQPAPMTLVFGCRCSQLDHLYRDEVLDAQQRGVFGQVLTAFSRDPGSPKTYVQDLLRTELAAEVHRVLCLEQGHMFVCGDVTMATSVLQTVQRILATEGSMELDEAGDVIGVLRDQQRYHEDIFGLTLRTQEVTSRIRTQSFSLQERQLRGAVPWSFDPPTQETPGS

Compound | Ratio IC50 [1] | IC50 [2] [µM] | IC50 [3] [µM] | IC50 [4] [µM] | Ratio IC50 [5] | also measured
N=C(Nc1ccc2c(c1)N(C1CCCCC1)CC2)c1cccs1 | 27 | – | – | – | – | –
NC(=Nc1ccc2c(c1)N(C1CCOCC1)CC2)c1cccs1 | – | 3.26 | 84.8 | > 100 | – | –
N=C(Nc1ccc2c(c1)N(C1CCOCC1)CC2)c1cccs1 | 26 | – | – | – | – | –
CN[C@H]1CC[C@@H](N2CCc3cc(F)c(NC(=N)c4cccs4)cc32)CC1 | 38 | 5.82 | 220 | 897 | 154 | –
N=C(Nc1ccc2c(c1)N(CCN1CC[C@@H](O)C1)CC2)c1cccs1 | 71 | – | – | – | 62 | –
NC(=Nc1ccc2c(c1)N(CCNCCO)CC2)c1cccs1 | – | 0.07 | 3.36 | 3.41 | – | –
N=C(Nc1ccc2c(c1)N(CCNCCO)CC2)c1cccs1 | 48 | – | – | – | 49 | –
N=C(Nc1ccc2c(c1)N(C1CCSCC1)CC2)c1cccs1 | 10 | – | – | – | 0.5 | –
NC(=Nc1ccc2c(c1)N(C1CCNCC1)CC2)c1cccs1 | – | 0.54 | 99 | 2.39 | – | –
CN[C@H]1CC[C@@H](N2CCc3ccc(NC(=N)c4cccs4)cc32)CC1 | – | 0.37 | 195 | 83 | – | IC50 [6]: 1.93 µM; IC50 [7]: 4.16 µM; IC50 [8]: 2.34 µM; Activity [9]: Active; Activity [10]: Not Active; Activity [11]: Not Active; inhibition [12]: 52%; inhibition [13]: 69%; inhibition [14]: 72%; inhibition [15]: 58%; inhibition [16]: 60%; inhibition [17]: 59%; inhibition [18]: 80%; inhibition [19]: 80%; inhibition [20]: 85%; inhibition [21]: 95%; inhibition [22]: 90%; inhibition [23]: 86%; IC50 [24]: 4.4 µM; MPE [25]: 66%
NC(=Nc1ccc2c(c1)N(C1CCCCC1)CC2)c1cccs1 | – | 4.07 | 109 | > 100 | – | –
N=C(Nc1ccc2c(c1)N(C1CCNCC1)CC2)c1cccs1 | 183 | – | – | – | 4 | –
N=C(Nc1ccc2c(c1)N(C1CCNC1)CC2)c1cccs1 (racemic) | 40 | 0.18 | 7.17 | 8.94 | 50 | –
CN1CCC[C@H]1CCN1CCCc2cc(NC(=N)c3cccs3)ccc21 | – | – | – | – | – | IC50 [26]: 4.7 µM; Activity [10]: Active; Activity [11]: Active
NC(=Nc1ccc2c(c1)N(CCN1CC[C@@H](O)C1)CC2)c1cccs1 | – | 0.11 | 7.12 | 6.79 | – | –
NC(=Nc1ccc2c(c1)N(C1CCSCC1)CC2)c1cccs1 | – | 2.07 | 21.5 | 1.12 | – | –
CN[C@H]1CC[C@H](N2CCc3cc(F)c(NC(=N)c4cccs4)cc32)CC1 | 41 | 5.75 | 231 | 522 | 91 | –
N=C(Nc1cc2c(cc1F)CCN2C1CCNCC1)c1cccs1 | 13 | 18.8 | 243 | 481 | 26 | –
CN[C@H]1CC[C@H](N2CCc3ccc(NC(=N)c4cccs4)cc32)CC1 | – | 2.12 | 237 | 189 | – | –
